Bioassay records: PubChem, Sanford-Burnham Center for Chemical Genomics
hiPSC survival = enhancers of human iPSC single-cell survival; actives 0.044% (n = 360,000); hiPSC single-cell survival, ATPlite luminescence; 100% = ROCK inhibitor wells, 0% = DMSO; survival enhancement, % at 20 µM; AID 602274; in the data active = survival enhancement above about 18%;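 note: cells exposed to compounds for 16 hours before the ATP read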
TAG inh = inhibitors of triacylglycerol accumulation; H9c2 cells, Nile Red lipid (TAG) fluorescence; cells loaded with 200 µM oleic acid; inhibition, % at 12.5 µM; actives 0.66% (n = 230,000);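 active = pattern-corrected inhibition of lipid staining of at least 50% with the nuclear-stain viability signal not falling by more than 50%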;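 note: 0% = DMSO wells and 100% = triacsin C control wells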
Jurkat NFkB inh = lowers PMA/ionomycin-induced NF-kB signal in Jurkat cells | PMA/ionomycin-induced NF-kB luciferase reporter, luminescence | inhibition, % at 4 µM | actives 0.53% (n = 330,000) | AID 435003; in the data active = inhibition above about 50%
Gli-Sufu block = antagonists of Gli-Sufu signaling; actives 0.74% (n = 340,000); inhibition, % at 5 µM; Sufu-KO-LIGHT fibroblasts, Gli luciferase reporter luminescence;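 active = inhibition above about 55%, limit read from the data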;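 note: 0% = DMSO-treated cells and 100% = wells with medium but no cells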
Lipid droplet = hepatic lipid droplet formation modulation; AML12 mouse hepatocytes, oleate lipid droplets, BODIPY imaging; actives 0.4% (n = 240,000); inhibition, % at 6.5 µM;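 active = lipid droplet intensity inhibited by at least 50%, with more than 500 cells counted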
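Material – mouse AML12 hepatocyte cell line, fixed after treatment · Compound dosing – one dose, 6.5 µM compound · Times – compound with oleate, overnight · Measured by – Image-based BODIPY and DAPI two-channel analysis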
697 NFkB inh = lowers PMA/ionomycin-induced NF-kB signal in 697 B cells; actives 0.33% (n = 330,000); inhibition, % at 4 µM; 697 B-cell NF-kB luciferase reporter, 16 h; in the data active = inhibition above about 35%
697 NFkB conf = inhibitors of the PMA/ionomycin-induced NF-kB reporter in 697 B cells, retest | shares compounds with 697 NFkB inh | 697 B-cell NF-kB luciferase, 16 h | inhibition, % at 4 µM | actives 35% (n = 2,000) | AID 449746; in the data active = inhibition mostly above about 28%, no sharp cut-off; inactive = mostly below about 22%
* marks the source's active call; other numbers are inactive results; i = inactive; · = no result shown. Only some compounds are listed: those with a hit (about 1.8% of all), similar ones and a draw of the others.

SMILES | hiPSC survival | TAG inh | Jurkat NFkB inh | Gli-Sufu block | Lipid droplet | 697 NFkB inh | 697 NFkB conf
CCCNC(=O)C1(C)CCCN(C(=O)c2cc(C)nn2C(C)(C)C)C1 (stereo not drawn) | -1 | -3 | · | · | · | · | ·
O=C(COc1ccc2ccccc2c1Br)N1CCCCC1 | 1 | -14 | -45 | -53 | -18 | -54 | ·
O=C(CCCN1C(=O)S/C(=C\c2ccccc2)C1=O)NNC(=O)c1ccccc1O | 0 | -14 | -2 | 36 | -6 | 67* | 50*
COc1ccc(-n2c(SCC(=O)Nc3ncc(Cl)cc3Cl)nc3ccccc32)cc1 | · | · | -65 | · | -13 | i | i
CC(C)C(c1nnnn1Cc1ccccc1)N(Cc1ccco1)Cc1cccs1 (stereo not drawn) | 0 | · | -3 | -6 | · | 35* | 28*
COc1cccc(C(=O)Nc2nnc(SCC(=O)NC3CCCC3)s2)c1 | -1 | · | 5 | -23 | 0 | -44 | ·
COc1ccc(C(=O)Nc2ccc(N3CCN(C)CC3)cc2)cc1OC | 0 | · | -59 | -37 | · | -19 | ·
COC(=O)Nc1nc(C)c(C(=O)N(C)C)s1 | -2 | · | -8 | 7 | · | 4 | ·
CCOC(=O)Oc1c(OC)cc(C(=O)O[C@@H]2C[C@@H]3CN4CCc5c([nH]c6cc(OC)ccc56)[C@H]4C[C@@H]3[C@H](C(=O)OC)[C@H]2OC)cc1OC | -3 | 60* | 11 | 7 | · | 37* | 26
CCNC(=S)N1CCN(c2ccccn2)CC1 | 2 | -2 | 14 | 9 | 4 | 12 | ·
CC(C)c1ccc(-c2csc3ncnc(N4CCN(C)CC4)c23)cc1 | 3 | · | 1 | 7 | -16 | -21 | ·
CN1CCCC1CCNc1ccc2oc3ccccc3c(=O)c2c1 (stereo not drawn) | · | · | -130 | -15 | · | -63 | ·
COc1cccc(NC(=O)c2ccccc2)c1 | -1 | 8 | -58 | -36 | · | -40 | ·
O=C(NC1CCCC1)C1c2ccccc2OCC(=O)N1Cc1cccnc1 (stereo not drawn) | 0 | · | · | · | · | · | ·
O=C1NCCOC(=O)[C@H](Cc2ccc(F)cc2)C/C=C\C[C@H]1CC(=O)N(CCO)Cc1ccccc1 | 1 | -10 | 9 | -1 | · | -29 | ·
CCOC(=O)c1c(-c2ccc(C)cc2)csc1NC(=S)NC(=O)c1ccccc1 | -1 | -97 | 3 | 4 | -29 | -486 | 0
COc1ccc(NC(=O)c2cccc(OC(=S)N3CCOCC3)c2)cc1 | -1 | 30 | 2 | 2 | 10 | 10 | ·
CCOC(=O)C1=C(C)NC(=O)NC1/C=C/c1ccccc1OC (stereo not drawn) | 0 | -1 | 2 | -5 | 3 | 3 | ·
Cc1n(Cc2ccccc2)c2cc([N+](=O)[O-])ccc2[n+]1Cc1ccccc1 | 0 | · | -12 | 10 | -5 | 3 | ·
CC(C)(C)c1nc(SCC(=O)Nc2nc3c(s2)CCCC3)c2ccccc2n1 | 2 | · | -31 | 20 | · | i | i
Cc1ccc2nc(NC(=O)c3cccs3)sc2c1 | -5 | -26 | -138 | -119 | · | -434 | -455
OCCN1CCN(CC(O)COc2ccc(Cl)cc2)CC1 (stereo not drawn) | -4 | 15 | 21 | 4 | 8 | -5 | ·
Cc1ccc2oc(-c3ccc(NC(=O)c4cccnc4)cc3)nc2c1 | -1 | -6 | -76 | -25 | 12 | -395 | -369
CC(=O)Nc1ccc(NC(=O)CSc2nc3ccccc3nc2N2CCCCC2)cc1 | 0 | · | 16 | -14 | -3 | -9 | ·
O=c1c(C=NCCCO)c(-c2ccccc2)[nH]n1-c1nc2ccccc2s1 | -1 | 10 | 28 | 10 | 20 | 37* | 41*
Cc1[nH]c2ccccc2c1CC#N | -1 | 0 | 4 | 2 | 36 | 14 | ·
Cc1ccc(-c2nc(C(=O)NCC3CCCO3)cc3c2[nH]c2ccccc23)cc1 (stereo not drawn) | 3 | · | 8 | 16 | 8 | 39* | 36*
O=S(=O)(c1cc(Cl)ccc1Cl)N1CCCC1 | 12 | -8 | 2 | 5 | -4 | -5 | ·
